Sampled rows, rich in hits. Any-hit rate of the full collection: about 2.6%.
GSIS activator – primary screen for activators of insulin secretion dependent on glucose, INS-1E cells, GLuc reporter luminescence; activation, % at 16.6 µM; INS-1E GLuc reporter insulin secretion, 2-3 h; 370,000 compounds, 0.61% hits; AID 743287;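 active = lowest replicate activation of at least 40%, so every replicate reaches that level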;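 note: 0% = median of neutral control wells and 100% = median of IBMX positive control wells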
F508del corr – CFTR F508del correction in bronchial cells; CFBE cells, YFP halide quenching; stimulated with forskolin plus potentiator P3; % fluorescence drop versus neutral controls; activity (quench increase), % at 7.58 µM; 350,000 compounds, 0.36% hits; AID 720511;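 active = mean added fluorescence quench of at least 8% versus neutral control, with both replicates also reaching 8%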;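 note: cells transiently co-express mutant CFTR-F508del with the halide-sensitive YFP; corrector assay measuring rescue of mutant channel to the surface after 24 h compound exposure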
E-selectin induc – induces E-selectin expression in human endothelial cells | 260,000 compounds, 0.37% hits | HUVEC E-selectin immunofluorescence imaging; normalized: neutral wells 0, TNF-alpha wells 100 | AID 686992 | P16581 | activation, % at 7.58 µM;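 active = mean E-selectin-positive cell signal at least 10% of the positive control, reached in at least 60% of replicates, without over 20% cell loss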
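Test system – human umbilical vein endothelial cells (HUVEC), E-selectin induction · Input – 3,000 HUVEC seeded per well · Buffer or medium – EGM-2, gelatin · Compound dosing – single-point compound dose · Detection – immunofluorescence imaging · Measure – percent E-selectin-positive cells · Controls – TNF-alpha high, DMSO low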
ERAP1 inh – inhibitors of human ERAP1 aminopeptidase. inhibition, % at 10.7 µM. recombinant ERAP1, Leu-AMC fluorescence, 60 min. 340,000 compounds, 0.15% hits. Q9NZ08. AID 652197;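 active = mean replicate inhibition of at least 30%, or all replicates individually reaching that 30% level; inactive = mean below 30% and not every replicate reaching it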;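 note: 0% = neutral control wells and 100% = L-leucinethiol positive control wells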
Target sequence (Q9NZ08 whole entry, looked up): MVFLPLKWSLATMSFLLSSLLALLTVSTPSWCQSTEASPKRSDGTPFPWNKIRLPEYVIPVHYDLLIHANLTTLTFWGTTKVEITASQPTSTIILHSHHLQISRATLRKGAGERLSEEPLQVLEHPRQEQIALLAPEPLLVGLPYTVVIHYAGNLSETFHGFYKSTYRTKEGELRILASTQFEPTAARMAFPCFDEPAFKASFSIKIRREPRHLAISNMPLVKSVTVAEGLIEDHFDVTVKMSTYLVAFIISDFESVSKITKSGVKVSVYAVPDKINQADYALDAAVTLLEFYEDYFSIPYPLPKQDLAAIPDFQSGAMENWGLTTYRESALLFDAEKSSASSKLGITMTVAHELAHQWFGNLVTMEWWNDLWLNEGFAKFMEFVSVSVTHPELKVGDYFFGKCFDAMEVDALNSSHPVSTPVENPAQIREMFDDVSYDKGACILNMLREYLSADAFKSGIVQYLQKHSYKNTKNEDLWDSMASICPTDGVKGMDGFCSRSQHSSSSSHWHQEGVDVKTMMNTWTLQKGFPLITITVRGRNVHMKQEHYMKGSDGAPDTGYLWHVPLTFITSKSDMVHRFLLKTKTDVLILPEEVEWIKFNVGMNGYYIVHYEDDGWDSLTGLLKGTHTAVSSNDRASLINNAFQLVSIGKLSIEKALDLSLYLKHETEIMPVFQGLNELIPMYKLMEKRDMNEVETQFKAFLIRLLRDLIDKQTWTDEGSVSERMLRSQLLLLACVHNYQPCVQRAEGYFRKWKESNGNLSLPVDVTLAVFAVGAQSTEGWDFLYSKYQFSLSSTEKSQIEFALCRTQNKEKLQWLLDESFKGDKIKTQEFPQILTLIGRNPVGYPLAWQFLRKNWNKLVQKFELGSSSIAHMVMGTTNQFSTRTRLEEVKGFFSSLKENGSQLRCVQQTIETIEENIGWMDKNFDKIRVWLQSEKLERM
DENV2 CPE rescue – DENV2-induced cell death inhibition; 350,000 compounds, 1.7% hits; AID 651640; DENV2-infected cells, cytopathic effect rescue, plate reader; CPE inhibition, % at 9.99 µM; in the data active = CPE inhibition above about 20%, passing the limit was not always enough; tested in BHK-21 cells;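 note: 0% = median of neutral control wells and 100% = median of positive control wells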
miR122 inh – miR-122 inhibition in Huh7 cells | Huh7 miR-122 Renilla luciferase sensor, 48 h; neutral wells = 0, positive control = 100 | activation (reporter increase), % at 12.5 µM | 340,000 compounds, 0.3% hits | AID 602342;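 active = mean replicate activation score at least 90 and every replicate individually at or above 90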;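 note: higher luciferase means less miR-122 activity so hits act as miR-122 inhibitors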
* marks the source's active call; other numbers are inactive results; u = inconclusive; x = no result given; ! = repeats disagree; [ ] = dose if it differs, or a comment.

SMILES	GSIS activator	F508del corr	E-selectin induc	ERAP1 inh	DENV2 CPE rescue	miR122 inh
COc1ccc(-c2ccc([C@H]3[C@@H](CO)N4CCCCN(S(=O)(=O)c5cccs5)C[C@@H]34)cc2)cc1	-35	4	0	2	22*	1[16.7 µM]
COCC(=O)Nc1ccc2c(c1)C(=O)N(C)C[C@@H](OC)[C@H](C)CN(C(=O)CN1CCOCC1)[C@H](C)CO2	18	0	0	x	x	-19[16.7 µM]
C[C@@H]1CN([C@@H](C)CO)C(=O)c2cccc(NC(=O)c3ccncc3)c2O[C@H]1CN(C)S(=O)(=O)c1ccccc1	9	0	-10	-4	-10	-3[16.7 µM]
Cc1cc(N/N=C/c2ccccc2O)c2ccccc2n1	-3	16*	x	3	16	x
COc1ccc(NC(=O)Nc2ccc3c(c2)C(=O)N([C@@H](C)CO)C[C@@H](C)[C@@H](CN(C)S(=O)(=O)c2ccccc2)OCCCC[C@@H](C)O3)cc1	0	-2	x	-2	66*	-5[16.7 µM]
COc1ccc(/C=N/n2c(-c3n[nH]c4c3CCC4)n[nH]c2=S)cc1OC	45*	x	x	x	x	2
COCCCNC(=O)c1ccc2c(=O)n(Cc3ccc(Cl)cc3)c(=S)[nH]c2c1	x	5	49*	-7	8	x
O=C(N[C@@H]1CC[C@H](CCNC(=O)C2CCCCC2)O[C@@H]1CO)c1ccncc1	-8	4	0	0	0	x
C[C@@H]1CN([C@@H](C)CO)C(=O)c2cccc(NC(=O)c3cnccn3)c2O[C@H]1CN(C)S(=O)(=O)c1ccccc1	0	0	1	x	x	8[16.7 µM]
C[C@@H]1CN([C@H](C)CO)C(=O)Cc2cc(NC(=O)Cc3ccccc3)ccc2O[C@@H]1CN(C)C(=O)Nc1ccc2c(c1)OCO2	-7	4	-1	-1	28*	0[16.7 µM]
C[C@H]1CCCCO[C@H](CN(C)C(=O)Nc2ccc(F)cc2)[C@@H](C)CN([C@@H](C)CO)C(=O)c2cc(NS(=O)(=O)c3cccs3)ccc2O1	-16	-3	0	-3	27*	12[16.7 µM]
C[C@H](CO)N1C[C@H](C)[C@@H](CN(C)CC2CCCCC2)Oc2ncc(C#C[C@@H](C)O)cc2C1=O	-5	-1	1	1	2	-7[16.7 µM]
CCC(=O)N1C[C@H](O)COC[C@@H]2O[C@@H](CC(=O)NCC3CCCCC3)CC[C@H]21	11	-2	0	1	-8	18[16.7 µM]
CN1CCC(=O)N([C@H](COc2ccccc2)Cc2ccccc2)CC1	3	2	0	12	20*	8
C/C=C/c1ccc([C@H]2[C@@H](CO)N(CC3CCOCC3)C23CN(S(=O)(=O)CC)C3)cc1	-11	-1	0	-21	27*	x
C/C(Cl)=C\Cn1c(N2CCCC2)nc2c1c(=O)n(C)c(=O)n2C	65*	2	0	-8	-4	x
CO[C@@H]1CN(C)C(=O)c2ccc(NC(=O)Nc3ccc(F)cc3)cc2OC[C@H](C)NC[C@@H]1C	10	x	0	-7	36*	1[16.7 µM]
COCC(=O)N(C)C[C@H]1Oc2cc(-c3ccc(C#N)cc3)ccc2S(=O)(=O)N([C@@H](C)CO)C[C@@H]1C	29	3	0	0	5	-21[16.7 µM]
COc1ccccc1N(CC(=O)N1CCCCC1C)S(=O)(=O)c1ccc(Cl)cc1 (stereo unspecified)	-3	1	0	-7	3	128*
Cc1cccc(-c2ccc([C@@H]3[C@H]4CN(C(=O)c5cccnc5)CC(=O)N4[C@H]3CO)cc2)c1	3	2	0	1	1	x
CCc1ccc(N2CC(C(=O)Nc3ccccc3N3CCCC3)CC2=O)cc1 (stereo unspecified)	-1	9.2*	0	-2	1	7
COc1ccc2c3c([nH]c2c1)[C@@H](CO)N(Cc1ccccc1OC)CC31CN(C)C1	5	-1	0	51*	-6	x
COc1cc(/C=C/C(=O)OCC(=O)NCc2cccs2)ccc1OC(F)F	46*	x	x	x	x	x
COc1ccc(C)cc1S(=O)(=O)NCCN1CCOCC1	1	0	x	2	2	16
COc1ccccc1NC(=O)N1CC(=O)N2[C@H](CO)[C@@H](c3ccc(-c4ccc(F)cc4)cc3)[C@H]2C1	-5	-5	0	0	29*	x
SMILES	GSIS activator	F508del corr	E-selectin induc	ERAP1 inh	DENV2 CPE rescue	miR122 inh
CO[C@@H](CN(C)Cc1cc(F)ccc1F)[C@@H](C)CN(C(=O)Nc1ccc(F)cc1)[C@H](C)CO	-5	2	0	0	0	x
CCC(=O)OCCNc1cc(Sc2nc3ccccc3[nH]2)c2nonc2c1[N+](=O)[O-]	88*	x	x	x	x	x
C[C@@H]1CN([C@H](C)CO)C(=O)c2cc(NC(=O)Nc3ccc4c(c3)OCO4)ccc2O[C@@H](C)CCCCO[C@H]1CN(C)C(=O)Cc1ccccc1	3	2	2	-3	-4	-13[16.7 µM]
COc1ccc(NC(=O)N(C)C[C@@H]2Oc3ncc(C#CCC(C)C)cc3C(=O)N([C@@H](C)CO)C[C@H]2C)cc1	-18	-3	0	1	-5	x
Cc1ncsc1CCOC(=O)c1cccc([N+](=O)[O-])c1	42*!	-1	x	-4	3	-2
C[C@@H]1CN([C@H](C)CO)C(=O)c2cc(-c3ccccc3F)cnc2O[C@@H]1CN(C)Cc1ccc(F)cc1	23	-1	0	-2	-7	2[16.7 µM]
COc1ccc2c3c([nH]c2c1)[C@H](CO)N(C(=O)c1cnccn1)CC31CCN(C(=O)c2cnccn2)CC1	15	-1	0	-1	4	x
COc1cccc(-c2ccc(C3[C@H]4CNC[C@@H]3N4Cc3cccnc3)cc2)c1 (stereo partly specified)	4	-1	1	x	28*	x
COc1ccc(C(N)c2csc(Nc3cc(Oc4ccccc4)ncn3)n2)cc1 (stereo unspecified)	-17	2	0	8	53*	1
Cc1ccc(NC(=O)C2(c3cccs3)CCOCC2)cc1C	-3	1	x	-2	26*	-10
COC(=O)c1sccc1NC(=O)Nc1ccc(F)cc1	-7	0	0	5	-6	x
CCCNC(=O)N1[C@H](CO)[C@H](c2ccccc2)[C@H]1CNC(=O)C1CCCC1	-8	-1	0	1	-8	x
O=C(NCc1ccccc1)c1ccccc1	13	2	x	-4	20*	4
C[C@H](CO)N1C[C@H](C)[C@H](CN(C)Cc2ccc(Oc3ccccc3)cc2)Oc2ccc(NS(=O)(=O)c3ccc(Cl)cc3)cc2C1=O	-7	4	-1	-1	u	-6[16.7 µM]
Cc1cccnc1NC(=O)c1ccc(S(=O)(=O)N2CCCCC2)cc1	41*	0	0	-2	-11	x
